Bioassay records deposited in PubChem BioAssay by several laboratories.
EP2 modulator = EP2 receptor (human) modulation; 0.83% of 260,000 active; EP2-expressing cells, cAMP HTRF FRET, PGE2 co-stimulation; P43116; induction, % at 25 µM; AID 940;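 active = compounds whose cAMP rise, as percent of the full-agonist control response, exceeds 60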;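 also: rat C6 glioma line stably carrying human EP2 under a CMV promoter; the protocol text gives 20 µM as final concentration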
Target sequence (P43116 whole entry, looked up): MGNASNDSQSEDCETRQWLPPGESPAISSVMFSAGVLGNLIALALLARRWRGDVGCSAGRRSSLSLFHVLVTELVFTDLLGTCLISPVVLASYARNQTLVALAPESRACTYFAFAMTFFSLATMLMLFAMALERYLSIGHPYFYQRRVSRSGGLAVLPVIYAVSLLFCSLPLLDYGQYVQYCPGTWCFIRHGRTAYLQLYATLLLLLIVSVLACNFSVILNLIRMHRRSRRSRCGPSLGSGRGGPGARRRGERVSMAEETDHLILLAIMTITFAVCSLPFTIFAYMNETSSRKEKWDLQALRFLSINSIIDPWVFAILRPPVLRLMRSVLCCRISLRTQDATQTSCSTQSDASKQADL
NPY1 pot ag = human NPY-Y1 potentiation or agonism, primary screen; activation, % at 3.6 µM; NPY-Y1 expressing cells, potentiator/agonist activation; 0.37% of 220,000 active; P25929; in the data active = activation above about 33%, passing the limit was not always enough;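 also: cells stimulated with NPY at EC10 then isoproterenol at EC100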
NPY-Y1 antag = antagonists of human neuropeptide Y receptor Y1. P25929. HEK293-CNG Y1 cells, membrane potential fluorescence; NPY at EC95, then isoproterenol. inhibition, % at 3.6 µM. 1% of 200,000 active;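 active = inhibition above the campaign mean inhibition of all tested compounds plus 3 SD, cut at about 20% in these data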
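material = HEK293 cells with Y1 receptor plus CNG channel | also added = NPY 25 nM then isoproterenol 1 µM plus Ro 20-1724 25 µM | schedule = dye 3 h, compound 60 min room temperature, stimulation 45 min | measured by = membrane potential fluorescence | benchmarks = high control isoproterenol alone, low control NPY with isoproterenol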
NPY-Y2 antag = NPY-Y2 (human) receptor antagonism; NPY-Y2 expressing cells, antagonist mode; inhibition, % at 2.7 µM; P49146; 0.99% of 140,000 active; in the data active = inhibition above about 17%
NPY2 pot ag = potentiates or activates human NPY-Y2 receptor; 0.45% of 220,000 active; cells expressing NPY-Y2, potentiator/agonist read-out; AID 1359; activation, % at 3.6 µM; in the data active = activation above about 27%;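 also: cells stimulated with NPY near EC25 plus isoproterenol at EC100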
PGE2 EP2 inh = inhibitors of human EP2 prostaglandin E2 receptor; P43116; inhibition, % at 25 µM; C6 glioma cells expressing human EP2, cAMP TR-FRET; cells stimulated with saturating PGE2; 0.52% of 260,000 active;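 active = percent inhibition above 40 after rounding to a whole number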;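 also: rat C6 glioma host cells with rolipram phosphodiesterase inhibitor present; the protocol text gives 20 µM as final concentration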
Hits are given with their value. Compounds with a hit are over-represented: about 2.8% of the library has one in this group of screens.

CCOC(=O)c1c(-c2ccc(OCC)cc2)csc1NC(=O)CC was read as EP2 modulator 67.1 and PGE2 EP2 inh inactive.
`CCC(CN1CCCC1)NC(=O)Cc1sc(C)nc1-c1cc(C)ccc1C` (configuration not stated) gave EP2 modulator inactive and PGE2 EP2 inh inactive.
`COc1ccc(N2CCN(CC(=O)Nc3sc4c(c3C#N)CCCC4)CC2)cc1` gave EP2 modulator inactive and PGE2 EP2 inh inactive.
For O=C(O)c1ccccc1CSc1nnc2c(n1)[nH]c1ccccc12 the results were EP2 modulator 61, NPY1 pot ag inactive, NPY2 pot ag inactive and PGE2 EP2 inh inactive.
N#C/C(=C\NC(=S)c1ccncc1)c1nc2ccccc2s1 was read as EP2 modulator inactive and PGE2 EP2 inh 53.
For CC1CCN(C(=O)C(Cc2ccccc2)n2cccc2)CC1 (configuration not stated) the results were EP2 modulator inactive, NPY1 pot ag inactive, NPY-Y1 antag inactive, NPY-Y2 antag inactive, NPY2 pot ag inactive and PGE2 EP2 inh inactive.
For Cc1ccc(NC(=O)c2cc(Cl)nc3ccccc23)cc1 the results were EP2 modulator inactive, NPY1 pot ag inactive, NPY-Y1 antag 31, NPY-Y2 antag 21, NPY2 pot ag inactive and PGE2 EP2 inh inactive.
For COc1ccc(OC)c(C2=Nn3c(nnc3C3CCCCC3)SC2)c1 the results were EP2 modulator inactive, NPY1 pot ag inactive, NPY-Y1 antag inactive, NPY-Y2 antag inactive, NPY2 pot ag inactive and PGE2 EP2 inh inactive.
Cc1ccc2nc(-c3cccnc3)c(Nc3ccccc3C)n2c1 was read as EP2 modulator inactive, NPY1 pot ag 46.1, NPY-Y1 antag inactive, NPY2 pot ag 41.2 and PGE2 EP2 inh inactive.
For CC(C)(C)n1nnnc1C(c1cccnc1)N(CCc1ccccc1)Cc1cccs1 (configuration not stated) the results were EP2 modulator 63 and PGE2 EP2 inh inactive.
Screening CCOc1ccc2[nH]c(=O)c(CN(CC3CCCO3)C(=S)NCC3CCCO3)cc2c1 (configuration not stated) returned EP2 modulator inactive and PGE2 EP2 inh inactive.
Screening CCOC(=O)c1sc(NC(=O)COc2c(C)cccc2C)c(C#N)c1C returned EP2 modulator inactive and PGE2 EP2 inh inactive.
Screening CCN(CC)C(=O)C(C)N(C#N)c1nc(C)cc(C)n1 (configuration not stated) returned EP2 modulator inactive, NPY1 pot ag 114.1, NPY-Y1 antag inactive, NPY-Y2 antag inactive, NPY2 pot ag 104.8 and PGE2 EP2 inh inactive.
CC1(C)O[C@H]2[C@@H](O1)[C@@H](On1nnc3ccc(Cl)cc31)O[C@@H]2[C@@H]1COC(C)(C)O1 was read as EP2 modulator inactive and PGE2 EP2 inh 52.
COc1ccc(-n2c(SCC(=O)Nc3cccc(C)c3)nnc2-c2ccncc2)cc1 was read as EP2 modulator inactive and PGE2 EP2 inh inactive.
`CC(C)=CCNc1ncnc2c1c(C#N)cn2[C@H]1O[C@H](CO)[C@@H](O)[C@@H]1O` gave EP2 modulator inactive and PGE2 EP2 inh inactive.
O=C(O)c1ccc2c(c1)SC1=NS(=O)(=O)CCN12 was read as EP2 modulator inactive, NPY1 pot ag inactive, NPY2 pot ag inactive and PGE2 EP2 inh inactive.
`Cc1cc(C)c2oc(-c3cccc(NC(=O)c4cccnc4)c3C)nc2c1` gave EP2 modulator inactive and PGE2 EP2 inh inactive.
`CCN(CC)S(=O)(=O)c1cccc(-n2c(O)c(C=Nc3ccccc3C(=O)O)c3ccccc3c2=O)c1` gave EP2 modulator inactive, NPY1 pot ag 48.3, NPY2 pot ag 74.3 and PGE2 EP2 inh inactive.
`CC(=O)O[C@H]1CC[C@@]2(C)C(=CC[C@@H]3[C@H]4CC[C@@H](c5cc(C(F)(F)F)n(C(C)=O)n5)[C@]4(C)CC[C@H]32)C1` gave EP2 modulator inactive and PGE2 EP2 inh 41.9.
For Cc1nnc(N2C(=O)C(O)=C(C(=O)c3ccco3)C2c2ccc(F)cc2)s1 (configuration not stated) the results were EP2 modulator inactive, NPY1 pot ag inactive, NPY-Y1 antag inactive, NPY-Y2 antag inactive, NPY2 pot ag inactive and PGE2 EP2 inh inactive.
